Experimental data from ChEMBL document CHEMBL1123266, “Antibacterial activity of phosphono dipeptides related to alafosfalin” (J Med Chem, 1986).
Converted amounts (≈) assume the structure as drawn.

How the values were obtained:
Bacillus subtilis [1] = experiment: Concentration (IC50) to inhibit the growth of Bacillus subtilis; type: functional, organism-based
Procedure, shortened: (§1)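 Broth dilution in a defined liquid peptide medium lacking antagonists of small peptide mimetics. Inocula were overnight cultures grown in this medium at 37 °C and diluted to about 4 × 10^6 cfu/mL. Compound was tested as a doubling dilution series, final 0.065–512 μg/mL, incubated overnight at 37 °C. Turbidity was read, and IC50 is the concentration reducing 24-h growth to 50% of control.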

Staphylococcus aureus [2] = experiment: Minimum inhibitory concentration (MIC) to control the growth of Staphylococcus aureus strain PCM 2054.; type: functional
Procedure, shortened: (§2)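 Doubling dilutions of compound were made in a defined liquid peptide medium free of peptide-mimetic antagonists, final 0.065–512 μg/mL. The inoculum was an overnight 37 °C culture diluted to about 4 × 10^6 cfu/mL, incubated overnight at 37 °C. Non-turbid samples were subcultured (0.1 mL) onto solid peptide-medium agar and incubated overnight at 37 °C to assign MIC.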

Escherichia coli [3] = experiment: Minimum inhibitory concentration (MIC) to control the growth of Escherichia coli strain PCM 2057; type: functional; procedure, shortened: as §2
Serratia marcescens [4] = experiment: Concentration (IC50) to inhibit the growth of Serratia marcescens.; type: functional, organism-based; procedure, shortened: as §1
Enterococcus faecalis [5] = experiment: Minimum inhibitory concentration (MIC) to control the growth of Streptococcus faecalis strain PCM 896; type: functional; procedure, shortened: as §2
Klebsiella aerogenes [6] = experiment: Concentration (IC50) to inhibit the growth of Klebsiella aerogenes.; type: functional, organism-based; procedure, shortened: as §1
Staphylococcus aureus [7] = experiment: Concentration (IC50) to inhibit the growth of Staphylococcus aureus.; type: functional, organism-based; procedure, shortened: as §1
Serratia marcescens [8] = experiment: Minimum inhibitory concentration (MIC) to control the growth of Serratia marcescens strain PCM 549.; type: functional; procedure, shortened: as §2
Bacillus subtilis [9] = experiment: Minimum inhibitory concentration (MIC) to control the growth of Bacillus subtilis strain PCM 1949.; type: functional; procedure, shortened: as §2
Enterococcus faecalis [10] = experiment: Concentration (IC50) to inhibit the growth of Streptococcus faecalis.; type: functional, organism-based; procedure, shortened: as §1
Escherichia coli [11] = experiment: Concentration (IC50) to inhibit the growth of Escherichia coli.; type: functional, organism-based; procedure, shortened: as §1
Klebsiella aerogenes [12] = experiment: Minimum inhibitory concentration (MIC) to control the growth of Klebsiella aerogenes strain PCM 2063; type: functional; procedure, shortened: as §2

Structure (SMILES) | MIC (Staphylococcus aureus [2]) [µg/mL] | MIC (Escherichia coli [3]) [µg/mL] | MIC (Enterococcus faecalis [5]) [µg/mL] | MIC (Serratia marcescens [8]) [µg/mL] | MIC (Bacillus subtilis [9]) [µg/mL] | MIC (Klebsiella aerogenes [12]) [µg/mL] | IC50 (Bacillus subtilis [1]) [µg/mL] | IC50 (Serratia marcescens [4]) [µg/mL] | IC50 (Klebsiella aerogenes [6]) [µg/mL] | IC50 (Staphylococcus aureus [7]) [µg/mL] | IC50 (Enterococcus faecalis [10]) [µg/mL] | IC50 (Escherichia coli [11]) [µg/mL]
CC(N)C(=O)N1CCCC1P(=O)(O)O (stereo not drawn) | > 512 | > 512 | > 512 | > 512 | > 512 | > 512 | > 512 | > 512 | > 512 | > 512 | > 512 | > 512
CC(N)C(=O)NC(C(C)C)P(=O)(O)O (stereo not drawn) | > 512 | > 512 | > 512 | > 512 | > 512 | > 512 | > 512 | > 512 | > 512 | 6.8 (≈ 30.3 µM) | 0.09 (≈ 0.401 µM) | > 512
CC(N)C(=O)NC(C12CC3CC(CC(C3)C1)C2)P(=O)(O)O (stereo not drawn) | > 512 | > 512 | > 512 | > 512 | > 512 | > 512 | > 512 | > 512 | > 512 | > 512 | > 512 | > 512
CC(N)C(=O)NC(C(C)(C)C)P(=O)(O)O (stereo not drawn) | > 512 | > 512 | > 512 | > 512 | > 512 | > 512 | > 512 | > 512 | > 512 | > 512 | > 512 | > 512
COc1ccc(CC(NC(=O)C(C)N)P(=O)(O)O)cc1OC (stereo not drawn) | > 512 | > 512 | > 512 | > 512 | > 512 | > 512 | > 512 | > 512 | > 512 | > 512 | > 512 | > 512
CC(N)C(=O)NC(C)(C)P(=O)(O)O (stereo not drawn) | 256 (≈ 1220 µM) | 64 (≈ 305 µM) | 8 (≈ 38.1 µM) | > 512 |  | 256 (≈ 1220 µM) | 16 (≈ 76.1 µM) | 48 (≈ 228 µM) | 512 (≈ 2440 µM) | 282 (≈ 1340 µM) | 19 (≈ 90.4 µM) | 5.6 (≈ 26.6 µM)

Second part, led by results:

MIC (Staphylococcus aureus [2]) [µg/mL] | MIC (Escherichia coli [3]) [µg/mL] | MIC (Enterococcus faecalis [5]) [µg/mL] | MIC (Serratia marcescens [8]) [µg/mL] | MIC (Bacillus subtilis [9]) [µg/mL] | MIC (Klebsiella aerogenes [12]) [µg/mL] | Structure (SMILES) | IC50 (Bacillus subtilis [1]) [µg/mL] | IC50 (Serratia marcescens [4]) [µg/mL] | IC50 (Klebsiella aerogenes [6]) [µg/mL] | IC50 (Staphylococcus aureus [7]) [µg/mL] | IC50 (Enterococcus faecalis [10]) [µg/mL] | IC50 (Escherichia coli [11]) [µg/mL]
256 (≈ 1010 µM) | 64 (≈ 254 µM) | 8 (≈ 31.7 µM) | > 512 | 256 (≈ 1010 µM) | 256 (≈ 1010 µM) | CC(C)CC(N)C(=O)NC(C)(C)P(=O)(O)O (stereo not drawn) | 45 (≈ 178 µM) | 384 (≈ 1520 µM) | 4.4 (≈ 17.4 µM) | 48 (≈ 190 µM) | 4.4 (≈ 17.4 µM) | 35 (≈ 139 µM)
> 512 | > 512 | > 512 | > 512 | > 512 | > 512 | CC(N)C(=O)NC(C1CCCC1)P(=O)(O)O (stereo not drawn) | > 512 | > 512 | > 512 | 512 (≈ 2050 µM) | 16 (≈ 63.9 µM) | > 512
512 (≈ 1830 µM) | > 512 | > 512 | > 512 | > 512 | > 512 | CC(C)CC(N)C(=O)NC(CC(C)C)P(=O)(O)O (stereo not drawn) | 32 (≈ 114 µM) | 64 (≈ 228 µM) | > 512 | 104 (≈ 371 µM) | > 512 | 307 (≈ 1100 µM)
> 512 | > 512 | > 512 | > 512 | > 512 | > 512 | COc1ccc(CC(NC(=O)C(N)CC(C)C)P(=O)(O)O)cc1OC (stereo not drawn) | > 512 | > 512 | > 512 | > 512 | > 512 | > 512
32 (≈ 134 µM) | 8 (≈ 33.6 µM) | > 512 | 0.5 (≈ 2.1 µM) | 16 (≈ 67.2 µM) | > 512 | CC(C)CC(N)C(=O)NC(C)P(=O)(O)O (stereo not drawn) | 4 (≈ 16.8 µM) | 0.1 (≈ 0.42 µM) | 1.6 (≈ 6.72 µM) | 8 (≈ 33.6 µM) | 2 (≈ 8.4 µM) | 0.09 (≈ 0.378 µM)
256 (≈ 1070 µM) | > 512 | > 512 | > 512 | > 512 | > 512 | CC(C)CC(NC(=O)C(C)N)P(=O)(O)O (stereo not drawn) | 153 (≈ 642 µM) | > 512 | > 512 | 48 (≈ 201 µM) | 90 (≈ 378 µM) | > 512
